{
  "source": "ChEMBL document CHEMBL4400543",
  "about": "“Identification and Characterization of AES-135, a Hydroxamic Acid-Based HDAC Inhibitor That Prolongs Survival in an Orthotopic Mouse Model of Pancreatic Cancer” (J Med Chem, 2019)",
  "key": {"[1]": {"target": "Signal transducer and activator of transcription 3 (Homo sapiens) (UniProt P40763)", "sequence (P40763 whole entry)": "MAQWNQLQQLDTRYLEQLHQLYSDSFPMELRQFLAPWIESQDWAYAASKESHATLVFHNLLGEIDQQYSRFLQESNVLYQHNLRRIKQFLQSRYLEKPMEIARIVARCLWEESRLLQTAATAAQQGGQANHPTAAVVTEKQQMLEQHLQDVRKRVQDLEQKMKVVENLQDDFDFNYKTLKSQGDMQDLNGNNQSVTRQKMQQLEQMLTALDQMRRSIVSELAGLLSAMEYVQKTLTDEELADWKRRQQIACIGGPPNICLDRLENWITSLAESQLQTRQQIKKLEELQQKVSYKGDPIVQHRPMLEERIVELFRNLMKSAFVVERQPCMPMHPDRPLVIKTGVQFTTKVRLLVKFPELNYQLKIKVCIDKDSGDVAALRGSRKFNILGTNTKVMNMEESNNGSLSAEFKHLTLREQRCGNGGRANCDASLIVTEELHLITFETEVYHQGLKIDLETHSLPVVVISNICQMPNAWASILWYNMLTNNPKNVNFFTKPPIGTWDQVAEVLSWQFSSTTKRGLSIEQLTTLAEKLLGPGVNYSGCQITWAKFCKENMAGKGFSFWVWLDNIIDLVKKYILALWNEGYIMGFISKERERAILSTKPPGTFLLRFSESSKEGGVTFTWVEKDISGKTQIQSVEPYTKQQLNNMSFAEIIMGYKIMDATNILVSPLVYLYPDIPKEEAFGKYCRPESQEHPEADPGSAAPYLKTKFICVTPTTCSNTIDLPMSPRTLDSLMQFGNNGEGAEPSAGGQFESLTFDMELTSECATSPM", "assay": "Inhibition of STAT3 phosphorylation at Y705 residue in human BTSC 100EF cells at 1 to 10 uM after 24 hrs by Western blot method", "format": "cell-based", "how_it_was_run": "(§1)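 BTSCs dissociated to single cells and treated with drug or DMSO. Lysed in RIPA buffer with protease inhibitors. 20 μg lysate run on SDS-PAGE and transferred to nitrocellulose. Blocked in 5% milk, primary antibody overnight at 4 °C, then HRP secondary for 1 h.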"}, "MOLM-13": {"system": "MOLM-13", "assay": "Cytotoxicity against human MOLM13 cells at 50 uM after 72 hrs by CellTiter-Blue assay", "format": "functional, cell-based", "how_it_was_run": "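Cells in 10% FBS medium, 10 000 cells/well, treated 24 h after plating. Twofold dilution series from a 50.0 μM top dose to 0.097656 μM, in triplicate, 0.5% DMSO vehicle. 72 h at 37 °C, 5% CO2. CellTiter-Blue for 1–4 h, fluorescence 560/590 nm. IC50 by nonlinear regression.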"}, "[2]": {"assay": "Drug uptake in NSG mouse serum at 20 mg/kg, ip administered as single dose and measured at 1 hr by HPLC-MS/MS analysis", "format": "ADME, organism-based", "settings": "read-out: Drug uptake", "how_it_was_run": "(§2)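 NSG mice given a single 20 mg/kg IP dose in Cremophor EL/EtOH (1:1, 4% final volume)/sterile saline. Tail-vein blood at 0.5, 1, 2, 4, 8 and 24 h, n = 2. Drug quantified in serum/plasma. Half-life and clearance calculated assuming 100% bioavailability.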"}, "[3]": {"assay": "Intrinsic clearance in ICR/CD1 mouse hepatocytes assessed per million cells at 1 uM up to 120 mins by LC-MS/MS analysis", "format": "ADME, cell-based, Hepatocyte", "settings": "2 h"}, "[4]": {"assay": "Half life in NSG mouse at 20 mg/kg, ip administered as single dose by HPLC-MS/MS analysis", "format": "ADME, organism-based", "settings": "in vivo", "how_it_was_run": "as §2"}, "[5]": {"assay": "Drug uptake in NSG mouse serum at 40 mg/kg, ip administered daily for 5 days by HPLC-MS/MS analysis", "format": "ADME, organism-based", "settings": "read-out: Drug uptake", "how_it_was_run": "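NSG mice dosed IP once daily for 5 days at 10 or 40 mg/kg, n = 6. Blood collected 5 h after the final injection for serum drug concentration, reported ± SD.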"}, "[6]": {"assay": "Clearance in NSG mouse at 20 mg/kg, ip administered as single dose by HPLC-MS/MS analysis", "format": "ADME, organism-based", "settings": "in vivo", "how_it_was_run": "as §2"}, "Panc1005": {"system": "Panc1005", "assay": "Cytotoxicity against human Panc 10.05 cells assessed as reduction in tumor spheroid intensity after 72 hrs by Alamar Blue assay", "format": "functional, cell-based", "settings": "Panc1005, 72 h", "how_it_was_run": "(§3)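 3D spheroids of patient-derived PDAC cells (tomato red) alone or with CAF19 cells, plus CAF cultures. Imaging read-outs: area is the μ2 of objects above a tomato red intensity threshold; intensity is summed red or green pixel fluorescence after background removal. n = 3–5.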"}, "[7]": {"target": "Signal transducer and activator of transcription 5B (Homo sapiens) (UniProt P51692)", "sequence (P51692 whole entry)": "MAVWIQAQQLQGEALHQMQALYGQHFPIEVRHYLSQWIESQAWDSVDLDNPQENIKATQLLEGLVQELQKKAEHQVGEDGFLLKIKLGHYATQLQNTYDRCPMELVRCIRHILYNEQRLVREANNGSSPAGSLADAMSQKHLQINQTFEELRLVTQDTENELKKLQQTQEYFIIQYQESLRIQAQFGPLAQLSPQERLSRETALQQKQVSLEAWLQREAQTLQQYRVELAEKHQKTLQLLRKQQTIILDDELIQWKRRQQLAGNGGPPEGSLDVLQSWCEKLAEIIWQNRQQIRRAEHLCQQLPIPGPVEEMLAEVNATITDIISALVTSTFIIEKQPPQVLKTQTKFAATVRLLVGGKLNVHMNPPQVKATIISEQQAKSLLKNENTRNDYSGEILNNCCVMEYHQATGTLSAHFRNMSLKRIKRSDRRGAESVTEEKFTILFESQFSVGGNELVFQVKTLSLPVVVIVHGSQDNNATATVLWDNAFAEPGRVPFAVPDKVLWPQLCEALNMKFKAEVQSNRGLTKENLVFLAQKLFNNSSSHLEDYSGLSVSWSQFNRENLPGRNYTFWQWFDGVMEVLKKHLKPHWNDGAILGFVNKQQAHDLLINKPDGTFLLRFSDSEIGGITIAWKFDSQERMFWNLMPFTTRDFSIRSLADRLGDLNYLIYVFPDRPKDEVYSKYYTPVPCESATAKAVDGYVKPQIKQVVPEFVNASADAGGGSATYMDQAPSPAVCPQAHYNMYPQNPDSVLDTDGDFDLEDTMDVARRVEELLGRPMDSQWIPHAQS", "assay": "Inhibition of STAT5b phosphorylation at Y694 in human MV4-11 cells at 10 uM after 5 hrs by Western blot method", "format": "cell-based", "how_it_was_run": "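Run on 4–15% SDS-PAGE and transferred to PVDF. Primary antibodies 1:1000 overnight at 4 °C, HRP or fluorescent secondary 1:5000, ECL detection, β-actin loading control.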"}, "[8]": {"assay": "Toxicity in NSG mouse assessed as body weight loss at 60 mg/kg, ip administered daily for 4 to 5 days", "format": "organism-based", "settings": "in vivo", "how_it_was_run": "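NSG mice were dosed IP daily across a range of doses for 4–5 days (n = 6). Animals were weighed before and after dosing, and toxicity was scored as percentage body-weight loss.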"}, "Histone deacetylase 3": {"target": "Histone deacetylase 3 (Homo sapiens, UniProt O15379)", "sequence (O15379 whole entry)": "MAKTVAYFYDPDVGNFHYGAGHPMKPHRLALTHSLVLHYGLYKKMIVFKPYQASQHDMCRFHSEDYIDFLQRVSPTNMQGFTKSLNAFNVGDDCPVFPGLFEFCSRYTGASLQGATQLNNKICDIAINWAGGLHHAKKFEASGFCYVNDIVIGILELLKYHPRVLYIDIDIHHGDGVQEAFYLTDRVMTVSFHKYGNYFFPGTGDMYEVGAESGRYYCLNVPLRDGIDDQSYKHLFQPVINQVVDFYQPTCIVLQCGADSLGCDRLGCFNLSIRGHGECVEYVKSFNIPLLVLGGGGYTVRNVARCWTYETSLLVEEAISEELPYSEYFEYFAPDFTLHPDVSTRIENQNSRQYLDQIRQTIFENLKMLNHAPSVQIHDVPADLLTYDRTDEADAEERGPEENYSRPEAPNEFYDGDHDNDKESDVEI", "assay": "Inhibition of recombinant human HDAC3 expressed in SF9 baculoviral system using FAM-labeled acetylated peptide as substrate by EMSA", "how_it_was_run": "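Full-length recombinant human enzyme from an Sf9 baculovirus system, in 100 mM HEPES pH 7.5 with 25 mM KCl, 0.1% BSA, 0.01% Triton X-100 and 1% DMSO. Final enzyme was 0.5 nM for HDAC3, 60 nM for HDAC6 and 5.0 nM for HDAC8. FAM-acetylated peptide was 1 μM. The read-out was product/(substrate+product) by microfluidic mobility shift, with inhibition set against DMSO and no-enzyme controls (quadruplicate). Compounds were tested at 12 threefold-spaced concentrations, and IC50 came from a four-parameter sigmoid fit.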"}, "[9]": {"assay": "Drug uptake in NSG mouse serum at 20 mg/kg, ip administered as single dose and measured at 8 hrs by HPLC-MS/MS analysis", "format": "ADME, organism-based", "settings": "read-out: Drug uptake", "how_it_was_run": "as §2"}, "[10]": {"assay": "Antitumor activity against mouse KPC cells allografted in immunocompetent C57BI/6 mouse assessed as mean survival time at 50 mg/kg, ip administered daily for 5 days per week for 1 month starting on day 7 post implantation (reference value: 29.5 days)", "format": "functional"}, "[11]": {"target": "Signal transducer and activator of transcription 3 (Homo sapiens) (UniProt P40763)", "assay": "Inhibition of STAT3 phosphorylation at S727 residue in human BTSC 147EF cells at 2 uM after 3 to 24 hrs by Western blot method", "format": "cell-based", "how_it_was_run": "as §1"}, "[12]": {"assay": "Cmax in NSG mouse at 20 mg/kg, ip administered as single dose and measured at 0.5 hrs by HPLC-MS/MS analysis", "format": "ADME, organism-based", "set-up": "dose 20 mg/kg, route intraperitoneal", "settings": "in vivo", "how_it_was_run": "as §2"}, "[13]": {"assay": "Stability of the compound in DMSO at 10 mM after 25 hrs in presence of reduced L-glutathione by HPLC analysis", "format": "physicochemical", "settings": "10000 µM", "how_it_was_run": "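A 10 mM DMSO stock was mixed with 100-fold excess reduced glutathione in HEPES buffer, pH 7.4. Samples were analysed by reversed-phase HPLC at regular intervals, with UV at 254 nm. Decay of the parent compound was followed as loss of its peak area.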"}, "[14]": {"assay": "Drug uptake in NSG mouse serum at 20 mg/kg, ip administered as single dose and measured at 0.5 hrs by HPLC-MS/MS analysis", "format": "ADME, organism-based", "settings": "read-out: Drug uptake", "how_it_was_run": "as §2"}, "[15]": {"target": "Histone deacetylase 4 (Homo sapiens) (UniProt P56524)", "sequence (P56524 whole entry)": "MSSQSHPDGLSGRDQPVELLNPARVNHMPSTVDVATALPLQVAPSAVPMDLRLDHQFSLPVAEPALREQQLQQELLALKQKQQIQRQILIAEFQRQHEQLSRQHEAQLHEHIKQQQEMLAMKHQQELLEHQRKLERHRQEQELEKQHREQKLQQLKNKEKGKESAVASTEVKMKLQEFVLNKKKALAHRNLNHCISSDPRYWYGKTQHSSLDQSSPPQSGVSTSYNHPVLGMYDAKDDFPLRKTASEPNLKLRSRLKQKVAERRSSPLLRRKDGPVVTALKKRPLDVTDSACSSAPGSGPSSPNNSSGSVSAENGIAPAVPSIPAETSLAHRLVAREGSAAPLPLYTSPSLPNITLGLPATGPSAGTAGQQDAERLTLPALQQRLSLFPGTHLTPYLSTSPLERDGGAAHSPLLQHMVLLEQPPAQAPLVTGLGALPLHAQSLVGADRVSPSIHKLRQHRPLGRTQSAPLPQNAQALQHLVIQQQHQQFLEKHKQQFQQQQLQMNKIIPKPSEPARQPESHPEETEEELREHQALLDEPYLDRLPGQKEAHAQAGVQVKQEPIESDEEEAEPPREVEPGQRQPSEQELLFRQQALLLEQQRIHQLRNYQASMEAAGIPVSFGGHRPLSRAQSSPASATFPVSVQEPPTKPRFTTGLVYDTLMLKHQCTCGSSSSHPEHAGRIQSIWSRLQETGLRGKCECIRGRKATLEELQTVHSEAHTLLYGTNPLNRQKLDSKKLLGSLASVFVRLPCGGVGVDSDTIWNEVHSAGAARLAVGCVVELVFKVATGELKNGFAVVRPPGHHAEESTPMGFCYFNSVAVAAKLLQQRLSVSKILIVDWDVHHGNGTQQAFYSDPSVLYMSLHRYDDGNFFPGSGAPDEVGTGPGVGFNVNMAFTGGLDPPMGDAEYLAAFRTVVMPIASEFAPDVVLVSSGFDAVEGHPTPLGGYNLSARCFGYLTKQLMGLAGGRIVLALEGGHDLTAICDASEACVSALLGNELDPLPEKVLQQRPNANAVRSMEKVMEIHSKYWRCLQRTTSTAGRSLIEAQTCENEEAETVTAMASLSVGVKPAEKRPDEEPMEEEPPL", "assay": "Inhibition of recombinant human HDAC4 expressed in SF9 baculoviral system at 10 uM using FAM-labeled acetylated peptide as substrate by EMSA relative to control"}, "Pa03C": {"system": "Pa03C", "assay": "Cytotoxicity against human Pa03C cells assessed as reduction in tumor spheroid area after 72 hrs by Alamar Blue assay", "format": "functional, cell-based", "how_it_was_run": "as §3"}, "[16]": {"assay": "Toxicity in NSG mouse at 10 to 40 mg/kg, ip assessed as induction of body weight loss administered daily for 5 days by HPLC-MS/MS analysis", "format": "organism-based", "settings": "in vivo, 120 h", "how_it_was_run": "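NSG mice were given 10 or 40 mg/kg IP once daily for 5 days (n = 6). Blood was drawn 5 h after the last injection for compound measurement. Toxicity was judged by percentage weight loss versus vehicle-treated mice.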"}, "[17]": {"assay": "Half life in ICR/CD1 mouse hepatocytes at 1 uM up to 120 mins by LC-MS/MS analysis", "format": "ADME, cell-based, Hepatocyte", "settings": "2 h"}, "[18]": {"assay": "Drug uptake in NSG mouse serum at 20 mg/kg, ip administered as single dose and measured at 4 hrs by HPLC-MS/MS analysis", "format": "ADME, organism-based", "settings": "read-out: Drug uptake", "how_it_was_run": "as §2"}, "[19]": {"assay": "Drug uptake in NSG mouse serum at 20 mg/kg, ip administered as single dose and measured at 2 hrs by HPLC-MS/MS analysis", "format": "ADME, organism-based", "settings": "read-out: Drug uptake", "how_it_was_run": "as §2"}, "[20]": {"target": "Signal transducer and activator of transcription 3 (Homo sapiens) (UniProt P40763)", "assay": "Inhibition of STAT3 phosphorylation at Y705 residue in human BTSC 143EF cells at 1 to 10 uM after 24 hrs by Western blot method", "format": "cell-based", "how_it_was_run": "as §1"}},
  "note": "The source made the active and inactive calls.",
  "data": [
    {"smiles": "CC(C)(C)c1ccc(CN(C(=O)CN(Cc2c(F)c(F)c(F)c(F)c2F)S(=O)(=O)c2ccc(F)cc2)c2ccc(C(=O)NO)cc2)cc1", "values": [
      {"measurement": "inhibition", "setting": "[1]", "value": "inactive"},
      {"measurement": "Activity", "setting": "MOLM-13", "value": "Active"},
      {"measurement": "concentration at 1 h", "setting": "[2]", "value": 5400, "unit": "ng/mL"},
      {"measurement": "CLH", "setting": "[3]", "value": 36, "unit": "µL/min"},
      {"measurement": "half-life", "setting": "[4]", "value": 5, "unit": "h"},
      {"measurement": "concentration at 120 h", "setting": "[5]", "value": 2.64, "unit": "µM"},
      {"measurement": "CL/F", "setting": "[6]", "value": 0.0667, "unit": "mL/min"},
      {"measurement": "IC50", "setting": "Panc1005", "value": 600, "unit": "nM"},
      {"measurement": "inhibition", "setting": "[7]", "value": "inactive"},
      {"measurement": "Activity", "setting": "[8]", "value": "Non-Toxic"},
      {"measurement": "IC50", "setting": "Histone deacetylase 3", "value": 654, "unit": "nM"},
      {"measurement": "concentration at 8 h", "setting": "[9]", "value": 6390, "unit": "ng/mL"},
      {"measurement": "MST", "setting": "[10]", "value": 36.5, "unit": "days"},
      {"measurement": "inhibition", "setting": "[11]", "value": "inactive"},
      {"measurement": "Cmax", "setting": "[12]", "value": 10.7, "unit": "µM"},
      {"measurement": "Stability", "setting": "[13]", "value": "Stable"},
      {"measurement": "concentration at 0.5 h", "setting": "[14]", "value": 7450, "unit": "ng/mL"},
      {"measurement": "inhibition", "setting": "[15]", "value": 15, "unit": "%"},
      {"measurement": "IC50", "setting": "Pa03C", "value": 1220, "unit": "nM"},
      {"measurement": "Activity", "setting": "[16]", "value": "Non-Toxic"},
      {"measurement": "t1/2", "setting": "[17]", "value": 0.642, "unit": "h"},
      {"measurement": "concentration at 4 h", "setting": "[18]", "value": 3660, "unit": "ng/mL"},
      {"measurement": "concentration at 2 h", "setting": "[19]", "value": 5390, "unit": "ng/mL"},
      {"measurement": "inhibition", "setting": "[20]", "value": "inactive"}
    ]}
  ]
}
